High-throughput results as filed in PubChem.
Most compounds without a hit are left out; they make up all but 12% or so of the library.
ABCG2 inh: ABCG2 efflux pump inhibitors, primary screen, multiplex with ABCB1, IgMXP3 cells, flow cytometry; Broad substrate specificity ATP-binding cassette transporter ABCG2 (Homo sapiens), Q9UNQ0; JC-1 efflux; inhibition, % at 6.6 µM; hit rate 0.1% among 190,000;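 active = inhibition above 80%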
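System: two drug-resistant human cell lines, ABCG2 and ABCB1; controls: nicardipine high and DMSO low controls; times: 10 min exposure at 25 °C with rotation, no wash; detection: flow cytometry of retained JC-1 fluorescence; read-out basis: percent efflux inhibition, scaled nicardipine 100% to DMSO 0%; doses: one concentration, 6.6 µM final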
WT yeast gro inh: growth inhibition of WT strain, primary screen, mitochondrial fusion inhibitor project, WT and mutant strains, chemical genetic; mitochondrial fusion phenotypic screen; inhibition, % at 10 µM; hit rate 2.1% among 190,000; AID 1362, 2008; in the data active = inhibition above about 58%; tested in S. cerevisiae
Lmaj promast: Leishmania major promastigote growth inhibition, primary screen. inhibition, % at 10 µM. hit rate 9% among 200,000. Leishmania major promastigotes, resazurin fluorescence viability. AID 1063, 2008; in the data active = inhibition above about 50%;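 also: promastigotes grown with compound for 44 hours at 28 °C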
ABCB1 block: ABCB1 efflux pump inhibitors, primary screen, cell-based, multiplex, flow cytometry, ABCG2 counter-screen | AID 1326, 2008 | CCRF-Adr cells, JC-1 efflux | ATP-dependent translocase ABCB1 (Homo sapiens), P08183 | hit rate 0.067% among 190,000 | inhibition, % at 6.6 µM; in the data active = inhibition above about 40%;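 also: higher value means more JC-1 retained so stronger ABCB1 efflux block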
Target sequence (P08183 whole entry, looked up): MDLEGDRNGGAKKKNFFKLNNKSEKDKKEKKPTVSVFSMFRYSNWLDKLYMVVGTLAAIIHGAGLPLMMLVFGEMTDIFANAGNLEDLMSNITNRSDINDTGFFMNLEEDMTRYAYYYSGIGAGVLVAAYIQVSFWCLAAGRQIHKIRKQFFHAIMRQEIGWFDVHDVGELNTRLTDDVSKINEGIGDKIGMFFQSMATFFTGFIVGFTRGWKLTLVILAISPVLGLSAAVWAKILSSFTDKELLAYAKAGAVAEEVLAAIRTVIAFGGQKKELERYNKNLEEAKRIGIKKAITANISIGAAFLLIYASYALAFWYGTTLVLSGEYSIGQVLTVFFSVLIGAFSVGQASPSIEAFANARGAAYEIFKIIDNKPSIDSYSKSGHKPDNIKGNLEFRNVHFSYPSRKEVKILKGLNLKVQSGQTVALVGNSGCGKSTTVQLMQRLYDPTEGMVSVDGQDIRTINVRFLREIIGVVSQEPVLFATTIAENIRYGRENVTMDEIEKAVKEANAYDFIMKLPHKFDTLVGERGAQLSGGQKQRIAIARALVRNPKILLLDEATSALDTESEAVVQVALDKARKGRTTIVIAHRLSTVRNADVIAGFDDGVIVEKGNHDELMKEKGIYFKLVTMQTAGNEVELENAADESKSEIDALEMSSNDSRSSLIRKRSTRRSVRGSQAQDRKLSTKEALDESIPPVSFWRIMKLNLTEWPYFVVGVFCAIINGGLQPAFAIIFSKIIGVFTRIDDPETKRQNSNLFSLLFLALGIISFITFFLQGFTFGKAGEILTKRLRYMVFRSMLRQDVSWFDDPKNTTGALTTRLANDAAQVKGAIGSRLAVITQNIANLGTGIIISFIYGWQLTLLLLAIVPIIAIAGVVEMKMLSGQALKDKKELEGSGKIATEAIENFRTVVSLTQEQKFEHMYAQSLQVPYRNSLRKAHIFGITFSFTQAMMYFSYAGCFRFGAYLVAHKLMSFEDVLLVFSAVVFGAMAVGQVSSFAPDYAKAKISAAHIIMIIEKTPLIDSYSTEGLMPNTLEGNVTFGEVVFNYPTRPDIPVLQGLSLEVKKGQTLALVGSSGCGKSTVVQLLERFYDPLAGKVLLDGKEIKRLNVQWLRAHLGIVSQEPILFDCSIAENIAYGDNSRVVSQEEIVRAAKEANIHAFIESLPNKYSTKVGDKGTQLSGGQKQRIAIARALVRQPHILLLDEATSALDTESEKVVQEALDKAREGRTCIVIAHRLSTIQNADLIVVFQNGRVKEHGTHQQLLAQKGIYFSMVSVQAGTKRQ
RAM inhibit: inhibitors of the yeast RAM network, primary screen, dse1pr::URA3 reporter, 5-FOA selection. S. cerevisiae dse1pr::URA3 reporter, 5-FOA growth OD615, 2 d; analog-sensitive cbk1-as2 kinase mutant strain. inhibition, % at 50 µM. hit rate 1.8% among 190,000. AID 868, 2007;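 active = inhibition above a set limit, 3 SD over mean compound inhibition, cut at about 8.4% in these data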;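 also: inhibition rescues growth on 5-FOA so higher OD means more RAM inhibition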
Of the large screens only hits and unclear results are named; the others gave an inactive call.

CN(C)S(=O)(=O)c1cccc(NC(=O)COC(=O)CCOc2ccccc2)c1	none
CC(C)c1ccc(OCC(=O)NC(=S)Nc2ccc3c4c(cccc24)CC3)cc1	RAM inhibit 9.1
O=S(Cc1cc(Sc2ccccc2)nc(-c2ccccc2)n1)c1ccccc1 (stereo not drawn)	WT yeast gro inh 59
Cc1ccc(Nc2nc(N)c([N+](=O)[O-])c(N3CCCC(C)C3)n2)cc1C (stereo not drawn)	WT yeast gro inh 96
Clc1cc(Br)ccc1OCCn1ccnc1	none
COc1cc(OC)c(NS(=O)(=O)c2cccc(C(=O)OCC(=O)NCC3CCCO3)c2)cc1Cl (stereo not drawn)	Lmaj promast 80
CCCCCCCCNC(=O)/C(C#N)=C/c1ccc2c(c1)OCCO2	RAM inhibit 9.4
C=CCc1ccccc1OCC(O)CN1CCN(CCN2C(=O)c3cccc4cccc(c34)C2=O)CC1 (stereo not drawn)	Lmaj promast 99.6
COC(C#CCCN(C)C)(c1ccccc1)c1ccccc1	Lmaj promast 99.6
CC(=O)Nc1cc(C(=O)NCc2ccco2)ccc1Sc1ccc(Cl)cc1	Lmaj promast 92
CCOCCCNS(=O)(=O)c1ccc(NC(=O)Cc2c(F)cccc2Cl)cc1	none
O=C1C(Oc2ccccc2)C(c2cccs2)N1Cc1ccc2c(c1)OCO2 (stereo not drawn)	none
O=C(C1CCC(Cn2c(=S)[nH]c3ccccc3c2=O)CC1)N1CCN(c2ccccn2)CC1 (stereo not drawn)	Lmaj promast 99
Cc1ccc(NC(=O)Cn2c(=S)[nH]c3ccccc32)cc1	none
O=C1N(Cc2cccc(Cl)c2)C[C@@H]2C[C@@H](c3c[nH]c4ccccc34)N3CCC[C@@]123	none
COc1ccc(CCN2CC(C#N)=C3c4cc(OC)c(OC)cc4CCN3C2)cc1OC	Lmaj promast 94.8
OC(COC(c1ccccc1)c1ccccc1)CN1CCOCC1 (stereo not drawn)	none
OCCN1CCN(CC#CCn2c3ccccc3c3ccccc32)CC1	Lmaj promast 63.6
Nc1cc(Cl)ccc1N1CCCCCC1	none
COC(=O)c1cc(OC)c(OC)cc1NC(=S)N1CCN(c2ccccn2)CC1	none
CCc1ccc(NC(=O)CCNS(=O)(=O)c2cccc3nsnc23)cc1	none
CCN(CCNC(=O)CN(C)S(=O)(=O)c1cccc2nsnc12)c1ccccc1	Lmaj promast 95
COc1ccc(CCNC(=O)CSc2nc3ccccc3o2)cc1	none
CCOCCCNc1nc(=S)[nH]c2cc(OC)c(OC)cc12	Lmaj promast 66.9
CCN1C(=O)C(C(=O)c2ccccc2)SC1=S (stereo not drawn)	none
Cc1ccccc1OCCOc1ccccc1C=C(C#N)C#N	Lmaj promast 78
CCOC(=O)C1=C(C)NC(C)=C(C(=O)OCC)C1C(=O)OCC(=O)N(CC)C1CCS(=O)(=O)C1 (stereo not drawn)	none
NS(=O)(=O)c1cccc(NC(=O)COC(=O)CCCc2c[nH]c3ccccc23)c1	none
Cc1cc(C=O)c(C)n1-c1cc(C(F)(F)F)ccc1N1CCOCC1	Lmaj promast 93.7
Cc1cccc(C)c1OCCNC(=O)c1ccc2ccccc2n1	WT yeast gro inh 68
C=C(C)c1cccc(C(C)(C)NC(=O)N2CCC(C(N)=O)CC2)c1	none
CN(C(=O)CSc1nc(-c2ccccc2)cn1N)C(c1ccccc1)c1ccccc1	Lmaj promast 100
CC1(C)CC(=O)C(C=NCCN2CCN(C3CC(=O)N(c4ccc(Br)cc4)C3=O)CC2)=C(O)C1 (stereo not drawn)	none
Cc1ccc(NC(=S)N(Cc2cccs2)Cc2cc3cccc(C)c3[nH]c2=O)cc1	Lmaj promast 92
O=C(NCCC1=CCCCC1)C1CCCN(c2nc3ccccc3o2)C1 (stereo not drawn)	none
Cc1cc(C)nc(SCCn2c(N(C)Cc3ccccc3)nc3c2c(=O)n(C)c(=O)n3C)n1	Lmaj promast 77.6
Cc1cc2oc(=O)cc(CN3CCN(Cc4ccc5c(c4)OCO5)CC3)c2cc1C	Lmaj promast 94
COc1ccccc1C(CC(=O)Nc1ccc(C)c(C)c1)c1ccc(OC(C)C)cc1 (stereo not drawn)	Lmaj promast 51.1
CC1CC(C)(C)NC(=S)N1CCC(=O)N1c2ccccc2CC1C (stereo not drawn)	none
O=C(Nc1nc2ccccc2[nH]1)c1ccc(F)c(S(=O)(=O)N2CCOCC2)c1	none
O=C(NCCN1CCN(C(=O)c2cccs2)CC1)c1cccs1	none
COc1ccc(NC(=S)N(CCCN2CCOCC2)C(C)c2cc3ccccc3o2)cc1 (stereo not drawn)	Lmaj promast 72
CC1(C)NC(=O)N(CC(=O)OCC(=O)Nc2cc(S(=O)(=O)N3CCCCC3)ccc2Cl)C1=O	Lmaj promast 70
Cc1cc(C)cc(NC(=O)CSc2nnc(-c3ccccc3Br)o2)c1	RAM inhibit 11
Cc1cccc2c(CC(=O)Nc3ccccc3)noc12	none
O=C(CCN1CCCC1Cc1ccccc1)c1ccc2c(c1)OCCO2 (stereo not drawn)	Lmaj promast 100
CCOc1cc(S(=O)(=O)N2CCN(CC)CC2)ccc1Cl	Lmaj promast 90
COc1ccc2nc(NC(=S)NC(=O)c3ccco3)sc2c1	none
Cc1cccc(C)c1NC(=O)C[N+](C)(C)CC(O)COc1cccc2ccccc12 (stereo not drawn)	none
Cc1cc(CN2CCCC(CNC(=O)c3ccc(F)cc3)C2)cc(C)c1O (stereo not drawn)	none
CCOc1ccc(/C(O)=C2/C(=O)C(=O)N(CC3CCCO3)C2c2cccs2)cc1 (stereo not drawn)	none
COc1ccccc1Nc1nc(-c2sc(NC(=O)c3ccccc3)nc2C)cs1	Lmaj promast 81
CCOc1ccccc1NC(=O)COC(=O)CSc1ccc(Cl)cc1	Lmaj promast 57
CC(C)(C)C(=O)/C=c1\[nH]c(=O)/c(=C\c2ccc(C#N)cc2)s1	Lmaj promast 60.2
CCOc1ccc(C(O)C(CN2CCOCC2)c2ccccc2)cc1 (stereo not drawn)	Lmaj promast 84
COc1ccc(-c2cc(C(F)(F)F)nc(N3CCN(C)CC3)n2)cc1	none
CCOC(=O)Nc1cccc(OCC(=O)Nc2ccccc2OCC)c1	RAM inhibit 9.6
Cc1ccc2cc(C3C(C#N)=C(N)Oc4c3ccc3cccnc43)c(=O)[nH]c2c1 (stereo not drawn)	Lmaj promast 91
CCN1C(=O)/C(=C/c2nc3ccccc3c(=O)n2-c2ccccc2)c2ccccc21	Lmaj promast 70.9
S=C(NCCc1ccccc1)NC1CCCCCC1	WT yeast gro inh 68
O=C(NCCCN1CCOCC1)c1ccccc1	none
COCCNC(=O)/C(C#N)=C/c1ccc(-c2ccc(OC)cc2[N+](=O)[O-])o1	none
CC(C)CCN1CCN(C2CSCCSC2)CC1CCO (stereo not drawn)	none
